From ChEMBL document CHEMBL1275561, “In vitro activities of doripenem, a new broad-spectrum carbapenem, against recently collected clinical anaerobic isolates, with emphasis on the Bacteroides fragilis group” (2008)
≈ marks a conversion by molar mass, not a printed value. Where “and” joins values, the source holds several entries; their conditions need not be identical. Identical values can stand only once.

How the values were obtained:
Assay type in all cases: functional
[1] = tested on: Bacteroides caccae; assay: Antimicrobial activity against Bacteroides caccae assessed as resistant isolates by agar dilution method
Method in brief: (§1)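 CLSI agar dilution on enriched brucella agar (5% lysed defibrinated sheep blood, 1 μg/ml vitamin K1), plates made on test day. Log-phase inocula adjusted to 0.5 McFarland; about 10^5 CFU/spot by Steers replicator. Incubated anaerobically at 37°C for 48 h. MIC was the lowest concentration giving a marked change in growth versus the drug-free control plate. Resistance rates used CLSI anaerobe breakpoints. Controls were B. fragilis ATCC 25285 and B. thetaiotaomicron ATCC 29741.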

[2] = tested on: Parabacteroides distasonis; assay: Antimicrobial activity against Bacteroides distasonis assessed as resistant isolates by agar dilution method; method in brief: as §1
[3] = tested on: Bacteroides fragilis; assay: Antimicrobial activity against Bacteroides fragilis assessed as resistant isolates by agar dilution method; method in brief: as §1
[4] = tested on: Bacteroides ovatus; assay: Antimicrobial activity against Bacteroides ovatus assessed as resistant isolates by agar dilution method; method in brief: as §1
[5] = tested on: Bacteroides thetaiotaomicron; assay: Antimicrobial activity against Bacteroides thetaiotaomicron assessed as resistant isolates by agar dilution method; method in brief: as §1
[6] = tested on: Bacteroides uniformis; assay: Antimicrobial activity against Bacteroides uniformis assessed as resistant isolates by agar dilution method; method in brief: as §1
[7] = tested on: Phocaeicola vulgatus; assay: Antimicrobial activity against Bacteroides vulgatus assessed as resistant isolates by agar dilution method; method in brief: as §1
[8] = tested on: Bacteroides eggerthii; assay: Antimicrobial activity against Bacteroides eggerthii assessed as resistant isolates by agar dilution method; method in brief: as §1
[9] = tested on: Parabacteroides merdae; assay: Antimicrobial activity against Bacteroides merdae assessed as resistant isolates by agar dilution method; method in brief: as §1
[10] = tested on: Bacteroides nordii; assay: Antimicrobial activity against Bacteroides nordii assessed as resistant isolates by agar dilution method; method in brief: as §1
[11] = tested on: Clostridioides difficile; assay: Antimicrobial activity against Clostridium difficile by agar dilution method in presence of beta-lactamase inhibitor Tazobactam
Method in brief: (§2)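 Gram-positive anaerobes were tested by CLSI agar dilution on brucella agar enriched with 5% lysed defibrinated sheep blood and 1 μg/ml vitamin K1. Inoculum was log-phase growth at 0.5 McFarland, about 10^5 CFU/spot by replicator. Incubation was anaerobic, 37°C, 48 h. MIC was the lowest concentration with a marked growth change versus the drug-free plate. Eubacterium lentum ATCC 43055 was the control, and tests were repeated if it fell outside the CLSI range.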

[12] = tested on: [Clostridium] innocuum; assay: Antimicrobial activity against Clostridium innocuum assessed as resistant isolates by agar dilution method; conditions: pooled result: one value given for 4 cell lines, strains, targets or settings
[13] = tested on: Finegoldia magna; assay: Antimicrobial activity against Finegoldia magna by agar dilution method in presence of beta-lactamase inhibitor Tazobactam; method in brief: as §2
[14] = tested on: Finegoldia magna; assay: Antimicrobial activity against Finegoldia magna assessed as resistant isolates by agar dilution method
Method in brief: (§3)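 Agar dilution following CLSI on brucella agar with 5% lysed defibrinated sheep blood and 1 μg/ml vitamin K1, plates made on test day. Log-phase cells at 0.5 McFarland, about 10^5 CFU/spot by Steers replicator, 48 h anaerobic at 37°C. MIC read as the lowest concentration causing a marked growth change versus control. Resistance counted by CLSI anaerobe breakpoints. Eubacterium lentum ATCC 43055 served as control.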

[15] = tested on: Peptoniphilus asaccharolyticus; assay: Antimicrobial activity against Peptoniphilus asaccharolyticus by agar dilution method in presence of beta-lactamase inhibitor Tazobactam; method in brief: as §2
[16] = tested on: Peptoniphilus asaccharolyticus; assay: Antimicrobial activity against Peptoniphilus asaccharolyticus assessed as resistant isolates by agar dilution method; conditions: pooled result: one value given for 4 cell lines, strains, targets or settings; method in brief: as §3
[17] = tested on: Parvimonas micra; assay: Antimicrobial activity against Micromonas micros by agar dilution method in presence of beta-lactamase inhibitor Tazobactam; method in brief: as §2
[18] = tested on: Anaerococcus prevotii; assay: Antimicrobial activity against Anaerococcus prevotii by agar dilution method in presence of beta-lactamase inhibitor Tazobactam; method in brief: as §2
[19] = tested on: Peptostreptococcus sp.; assay: Antimicrobial activity against Peptostreptococcus sp. by agar dilution method in presence of beta-lactamase inhibitor Tazobactam
Method in brief: (§4)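 Log-phase isolates were adjusted to 0.5 McFarland, and about 10^5 CFU/spot was delivered by Steers replicator. Plates were incubated anaerobically at 37°C for 48 h. MIC was the lowest concentration giving a marked growth change versus the control plate. Eubacterium lentum ATCC 43055 was the QC strain, with repeats when out of range.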

[20] = tested on: Cutibacterium acnes; assay: Antimicrobial activity against Propionibacterium acnes by agar dilution method in presence of beta-lactamase inhibitor Tazobactam; method in brief: as §4
[21] = tested on: Cutibacterium acnes; assay: Antimicrobial activity against Propionibacterium acnes assessed as resistant isolates by agar dilution method; method in brief: as §3
[22] = tested on: Propionibacterium; assay: Antimicrobial activity against Propionibacterium sp. by agar dilution method in presence of beta-lactamase inhibitor Tazobactam; method in brief: as §4
[23] = tested on: Propionibacterium; assay: Antimicrobial activity against Propionibacterium sp. assessed as resistant isolates by agar dilution method; method in brief: as §3
[24] = tested on: Parabacteroides distasonis; assay: Antimicrobial activity against Bacteroides distasonis by agar dilution method
Method in brief: (§5)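 CLSI agar dilution on enriched brucella agar (5% lysed defibrinated sheep blood, 1 μg/ml vitamin K1), with drug plates made on the test day. Log-phase cells were adjusted to 0.5 McFarland, and about 10^5 CFU/spot was delivered by Steers replicator. Plates were incubated anaerobically at 37°C for 48 h. MIC was the lowest concentration giving a marked growth change versus the control plate. Controls were B. fragilis ATCC 25285 and B. thetaiotaomicron ATCC 29741.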

[25] = tested on: Bacteroides caccae; assay: Antimicrobial activity against Bacteroides caccae by agar dilution method; method in brief: as §5
[26] = tested on: Bacteroides fragilis; assay: Antimicrobial activity against Bacteroides fragilis by agar dilution method; method in brief: as §5
[27] = tested on: Bacteroides ovatus; assay: Antimicrobial activity against Bacteroides ovatus by agar dilution method; method in brief: as §5
[28] = tested on: Bacteroides thetaiotaomicron; assay: Antimicrobial activity against Bacteroides thetaiotaomicron by agar dilution method; method in brief: as §5
[29] = tested on: Bacteroides uniformis; assay: Antimicrobial activity against Bacteroides uniformis by agar dilution method; method in brief: as §5
[30] = tested on: Phocaeicola vulgatus; assay: Antimicrobial activity against Bacteroides vulgatus by agar dilution method; method in brief: as §5
[31] = tested on: Bacteroides eggerthii; assay: Antimicrobial activity against Bacteroides eggerthii by agar dilution method; method in brief: as §5
[32] = tested on: Parabacteroides merdae; assay: Antimicrobial activity against Bacteroides merdae by agar dilution method; method in brief: as §5
[33] = tested on: Bacteroides nordii; assay: Antimicrobial activity against Bacteroides nordii by agar dilution method; method in brief: as §5
[34] = tested on: Clostridioides difficile; assay: Antimicrobial activity against Clostridium difficile by agar dilution method
[35] = tested on: Clostridium perfringens; assay: Antimicrobial activity against Clostridium perfringens by agar dilution method
[36] = tested on: [Clostridium] innocuum; assay: Antimicrobial activity against Clostridium innocuum by agar dilution method
[37] = tested on: Clostridium paraputrificum; assay: Antimicrobial activity against Clostridium paraputrificum by agar dilution method
[38] = tested on: Clostridium subterminale; assay: Antimicrobial activity against Clostridium subterminale by agar dilution method
[39] = tested on: Clostridium tertium; assay: Antimicrobial activity against Clostridium tertium by agar dilution method
[40] = tested on: Finegoldia magna; assay: Antimicrobial activity against Finegoldia magna by agar dilution method; method in brief: as §2
[41] = tested on: Peptoniphilus asaccharolyticus; assay: Antimicrobial activity against Peptoniphilus asaccharolyticus by agar dilution method; method in brief: as §2
[42] = tested on: Parvimonas micra; assay: Antimicrobial activity against Micromonas micros by agar dilution method; method in brief: as §2
[43] = tested on: Anaerococcus prevotii; assay: Antimicrobial activity against Anaerococcus prevotii by agar dilution method; method in brief: as §2
[44] = tested on: Peptostreptococcus sp.; assay: Antimicrobial activity against Peptostreptococcus sp. by agar dilution method; method in brief: as §4
[45] = tested on: Cutibacterium acnes; assay: Antimicrobial activity against Propionibacterium acnes by agar dilution method; method in brief: as §4
[46] = tested on: Propionibacterium; assay: Antimicrobial activity against Propionibacterium sp. by agar dilution method; method in brief: as §4

CCN1CCN(C(=O)N[C@@H](C(=O)N[C@@H]2C(=O)N3[C@@H]2SC(C)(C)[C@@H]3C(=O)O)c2ccccc2)C(=O)C1=O [PIPERACILLIN]
Activity [1]: 0%
Activity [2]: 0%
Activity [3]: 1%
Activity [4]: 0%
Activity [5]: 1.3%
Activity [6]: 0%
Activity [7]: 0%
Activity [8]: 0%
Activity [9]: 0%
Activity [10]: 0%
MIC [11]: 2 µg/mL
Activity [12]: 5.6%
MIC [13]: 0.5 µg/mL
MIC ([13]; Finegoldia magna, read-out: MIC): 0.5 µg/mL
Activity [14]: 0%
MIC [15]: 0.5 µg/mL
MIC ([15]; Peptoniphilus asaccharolyticus, read-out: MIC): 0.5 µg/mL
Activity [16]: 0%
MIC [17]: 0.5 µg/mL
MIC ([17]; Parvimonas micra, read-out: MIC): 0.5 µg/mL
MIC [18]: 0.5 µg/mL
MIC ([18]; Anaerococcus prevotii, read-out: MIC): 0.5 µg/mL
MIC [19]: 0.5 µg/mL
MIC ([19]; Peptostreptococcus sp., read-out: MIC): 0.5 µg/mL
MIC [20]: 0.25 µg/mL and 0.5 µg/mL
MIC ([20]; Cutibacterium acnes, read-out: MIC): 0.25 µg/mL
Activity [21]: 0%
MIC [22]: 0.25 µg/mL and 0.5 µg/mL
MIC ([22]; Propionibacterium, read-out: MIC): 0.25 µg/mL
Activity [23]: 0%

CCC[C@@H]1C[C@@H](C(=O)N[C@@H]([C@H]2O[C@H](SC)[C@H](O)[C@@H](O)[C@H]2O)[C@H](C)Cl)N(C)C1 [CLINDAMYCIN]
MIC50 [24]: 1 µg/mL (≈ 2.35 µM)
MIC90 [24]: 128 µg/mL (≈ 301 µM)
Activity [1]: 31.3%
MIC50 [25]: 1 µg/mL (≈ 2.35 µM)
MIC90 [25]: 128 µg/mL (≈ 301 µM)
Activity [2]: 13.3%
MIC [26]: 0.5 µg/mL (≈ 1.18 µM)
MIC50 [26]: 0.5 µg/mL (≈ 1.18 µM)
MIC90 [26]: 128 µg/mL (≈ 301 µM)
Activity [3]: 29.3%
MIC50 [27]: 2 µg/mL (≈ 4.71 µM)
MIC90 [27]: 128 µg/mL (≈ 301 µM)
Activity [4]: 42.9%
MIC50 [28]: 2 µg/mL (≈ 4.71 µM)
MIC90 [28]: 128 µg/mL (≈ 301 µM)
Activity [5]: 34.6%
MIC50 [29]: 2 µg/mL (≈ 4.71 µM)
MIC90 [29]: 128 µg/mL (≈ 301 µM)
Activity [6]: 3.8%
MIC [30]: 0.5 µg/mL (≈ 1.18 µM)
MIC50 [30]: 0.5 µg/mL (≈ 1.18 µM)
MIC90 [30]: 128 µg/mL (≈ 301 µM)
Activity [7]: 32.3%
MIC50 [31]: 1 µg/mL (≈ 2.35 µM)
MIC90 [31]: 8 µg/mL (≈ 18.8 µM)
Activity [8]: 20%
MIC50 [32]: 1 µg/mL (≈ 2.35 µM)
MIC90 [32]: 8 µg/mL (≈ 18.8 µM)
Activity [9]: 20%
MIC50 [33]: 1 µg/mL (≈ 2.35 µM)
MIC90 [33]: 8 µg/mL (≈ 18.8 µM)
Activity [10]: 20%
MIC [34]: 1 µg/mL (≈ 2.35 µM)
MIC50 [35]: 0.25 µg/mL (≈ 0.588 µM)
MIC90 [35]: 2 µg/mL (≈ 4.71 µM)
MIC50 [36]: 2 µg/mL (≈ 4.71 µM)
MIC90 [36]: 32 µg/mL (≈ 75.3 µM)
Activity [12]: 22.2%
MIC50 [37]: 2 µg/mL (≈ 4.71 µM)
MIC90 [37]: 32 µg/mL (≈ 75.3 µM)
MIC50 [38]: 2 µg/mL (≈ 4.71 µM)
MIC90 [38]: 32 µg/mL (≈ 75.3 µM)
MIC50 [39]: 2 µg/mL (≈ 4.71 µM)
MIC90 [39]: 32 µg/mL (≈ 75.3 µM)
MIC50 [40]: 0.5 µg/mL (≈ 1.18 µM)
MIC90 [40]: 32 µg/mL (≈ 75.3 µM)
Activity [14]: 20%
MIC50 [41]: 0.25 µg/mL (≈ 0.588 µM)
MIC90 [41]: 32 µg/mL (≈ 75.3 µM)
Activity [16]: 12.2%
MIC50 [42]: 0.25 µg/mL (≈ 0.588 µM)
MIC90 [42]: 32 µg/mL (≈ 75.3 µM)
MIC50 [43]: 0.25 µg/mL (≈ 0.588 µM)
MIC90 [43]: 32 µg/mL (≈ 75.3 µM)
MIC50 [44]: 0.25 µg/mL (≈ 0.588 µM)
MIC90 [44]: 32 µg/mL (≈ 75.3 µM)
MIC [45]: 0.25 µg/mL (≈ 0.588 µM)
MIC50 [45]: 0.25 µg/mL (≈ 0.588 µM)
MIC90 [45]: 0.5 µg/mL (≈ 1.18 µM)
Activity [21]: 5.6%
MIC [46]: 0.25 µg/mL (≈ 0.588 µM)
MIC50 [46]: 0.25 µg/mL (≈ 0.588 µM)
MIC90 [46]: 2 µg/mL (≈ 4.71 µM)
Activity [23]: 7.7%
